From ChEMBL document CHEMBL1126984, “o-phenylphenols: potent and orally active leukotriene B4 receptor antagonists” (J Med Chem, 1993)

How the values were obtained:
Cavia porcellus [1] = assay: In vivo antagonistic activity against LTB4 induced airway obstruction in guinea pig following intravenous administration; format: functional
Outline: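 Guinea pigs dosed intravenously 5 min before a 3.0 µg/kg iv LTB4 challenge. Animals killed 1 min after challenge. Excised lung gas volume (ELGV) measured as the index of airway obstruction severity. Means ± SEM, 3-14 guinea pigs per group; ED50 in mg/kg.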

Cavia porcellus [2] = assay: In vivo antagonistic activity against LTB4 induced airway obstruction in guinea pig following oral administration; format: functional
Outline: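 Guinea pigs dosed orally 2 h before a 3.0 µg/kg iv LTB4 challenge. Animals killed 1 min after challenge. Excised lung gas volume (ELGV) measured as the index of airway obstruction severity. Means ± SEM, 3-14 guinea pigs per group.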

Cavia porcellus [3] = species on record: Cavia porcellus; assay: Inhibition of LTB4-induced contraction of guinea pig lung parenchyma strips; format: functional
Leukotriene B4 receptor [4] = target: T1, Leukotriene B4 receptor (Homo sapiens, UniProt Q9NPC1+Q15722); assay: Inhibition of [3H]LTB4 receptor binding in human neutrophils; format: protein assay
[5] = target: Leukotriene B4 receptor (Cavia porcellus); assay: Inhibition of [3H]LTB4 receptor binding in guinea pig lung membrane
Leukotriene B4 receptor [6] = target: T1, Leukotriene B4 receptor; assay: Inhibition of LTB4-induced human neutrophil CD11b/CD18 integrin up-regulation; format: functional

| SMILES | IC50 (Leukotriene B4 receptor [4]) | Ki [5] | IC50 (Leukotriene B4 receptor [6]) | ED50 (Cavia porcellus [1]) | ED50 (Cavia porcellus [2]) | pKB (Cavia porcellus [3]) |
| --- | --- | --- | --- | --- | --- | --- |
| CCc1cc(-c2ccccc2)c(O)cc1OCCCCCC(C)(C)c1nn[n-]n1.[Na+] |  |  |  | 0.05 mg/kg | 0.7 mg/kg | 8.3 |
| CCc1cc(-c2ccc(F)cc2)c(O)cc1OCCCCCC(C)(C)c1nn[n-]n1.[Na+] |  |  |  | 0.03 mg/kg | 0.56 mg/kg | 8.3 |
| CCc1cc(-c2ccccn2)c(O)cc1OCCCCCC(C)(C)c1nn[n-]n1.[Na+] | 453 nM | 196 nM |  |  |  |  |
| CCc1cc(C(C)=O)c(O)cc1OCCCCCC(C)(C)c1nn[n-]n1.[Na+] |  |  |  |  |  | 6.7 |
| CCOc1cc(CC)c(OCCCCCC(C)(C)c2nn[n-]n2)cc1O.[Na+] |  |  |  |  |  | 6.6 |

More lines, main results first:

| IC50 (Leukotriene B4 receptor [4]) | Ki [5] | IC50 (Leukotriene B4 receptor [6]) | SMILES | ED50 (Cavia porcellus [1]) | ED50 (Cavia porcellus [2]) | pKB (Cavia porcellus [3]) |
| --- | --- | --- | --- | --- | --- | --- |
| 33.2 nM | 76.9 nM |  | CCc1cc(-c2cccc(C(F)(F)F)c2)c(O)cc1OCCCCCC(C)(C)c1nn[n-]n1.[Na+] |  |  |  |
| 15.8 nM | 85.9 nM |  | CCc1cc(-c2ccc(N(C)C)cc2)c(O)cc1OCCCCCC(C)(C)c1nn[n-]n1.[Na+] |  |  |  |
| 9.3 nM | 14.2 nM | 161 nM | CCCc1cc(CC)c(OCCCCCC(C)(C)c2nn[n-]n2)cc1O.[Na+] |  |  | 7.6 |
